For 44 compounds, inhibition, solubility and IC50 results are on record in ChEMBL document CHEMBL1649401, “Synthesis and biophysical evaluation of arylhydrazono-1H-2-indolinones as β-amyloid aggregation inhibitors” (Eur J Med Chem, 2011).

A short description of series [1]: Inhibition of amyloid beta (1 to 40) aggregation at 100 uM after 2 hrs by thioflavin T based fluorometric assay. Summed up: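 Aβ1-40 (HFIP-treated, lyophilized) at 30 μM in PBS (0.01 M, NaCl 0.1 M, pH 7.4) containing 2% HFIP and 10% DMSO. Incubated with inhibitor in triplicate, 2 h at 25 °C. Sample mixed with 25 μM ThT in 0.025 M phosphate pH 6.0, read at ex 440/em 485 nm. % inhibition = 100 − [(Fi − Fb)/F0]×100. Screen at 100 μM.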

A short description of series [2]: Inhibition of amyloid beta (1 to 40) aggregation assessed as formation of long and curly fibrils at 5 uM after 7 days by transmission electron microscopic analysis.
A short description of series [3]: Inhibition of amyloid beta (1 to 40) aggregation assessed as effect on extension of beta-sheet content at 5 uM after 2 days by CD spectroscopy assay. The essentials:
(§1)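 Samples as for TEM: 50 μM Aβ1-40, 0.217 M phosphate pH 8.0, 10% ethanol, 37 °C incubation, aliquots removed over time. Spectra 195–250 nm, 0.1 cm cell, room temperature, 0.1 nm steps, 4 nm bandwidth. Buffer/ethanol (± compound) blank subtracted. Absolute 215 nm ellipticity plotted vs incubation time.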

A short description of series [4]: Inhibition of amyloid beta (1 to 40) aggregation assessed as reduction of exponential phase of thioflavin T fluorescence curve at 100 uM after 3 to 4 days. The essentials: (§2)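 Aβ1-40 (50 μM) incubated alone or with compound in 0.217 M phosphate pH 8.0, 10% ethanol, 37 °C. Aliquots taken at time points over several days and analyzed by ThT fluorescence. Values expressed as percentage of the plateau fluorescence of free aggregation.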

A short description of series [5]: Solubility of the compound in aqueous buffer. The class given is physicochemical.
Series [6] is described as follows: Inhibition of amyloid beta (1 to 40) aggregation assessed as reduction of exponential phase of thioflavin T fluorescence curve at 25 uM after 3 to 4 days. The essentials: as §2
A short description of series [7]: Inhibition of amyloid beta (1 to 40) aggregation assessed as reduction of exponential phase of thioflavin T fluorescence curve at 5 uM after 3 to 4 days. Summed up: as §2
A short description of series [8]: Inhibition of amyloid beta (1 to 40) aggregation assessed as delay in formation of fibrils at 5 uM after 12 hrs by dynamic light-scattering analysis. Summed up:
(§3)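 Dynamic light scattering at a 173° backscatter angle with a 633 nm laser, cell held at 37 °C. z-averaged hydrodynamic diameter obtained by second-order cumulant analysis and the Stokes–Einstein equation.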

Series [9] can be described thus: Inhibition of amyloid beta (1 to 40) aggregation assessed as reduction of autocorrelation function particles size at 5 uM after 3 days by dynamic light-scattering analysis. Summed up: as §3
A short description of series [10]: Inhibition of amyloid beta (1 to 40) aggregation assessed as loss of stable random coil arrangement of peptide up to 100 uM after up to 8 days by CD spectroscopy assay. The essentials: as §1
The nature of series [11]: Inhibition of amyloid beta (1 to 40) aggregation assessed as effect on extension of beta-sheet content at 5 uM up to 8 days by CD spectroscopy assay. The essentials: as §1
The nature of series [12]: Inhibition of amyloid beta (1 to 40) aggregation after 2 hrs by thioflavin T based fluorometric assay.
Series [13] can be described thus: Inhibition of amyloid beta (1 to 40) aggregation assessed as loss of beta-sheet structure up to 100 uM after up to 8 days by CD spectroscopy assay. The essentials: as §1
Series [14] in a line: Inhibition of amyloid beta (1 to 40) aggregation assessed as inhibition of extended fibrils formation at 5 uM after 7 days by transmission electron microscopic analysis.

pIC50: −log10 of the molar value. Active and inactive are the calls of the source. No cut-off for these calls is given here.

`O=C1Nc2ccc(O)cc2/C1=N/Nc1ccc(O)cc1` yielded an inhibition in series [1] of 61%.
Turning to `COc1ccc2c(c1)/C(=N/Nc1ccc(OCc3ccccc3)cc1)C(=O)N2`, in [1], the inhibition amounted to 20%.
Regarding `O=C1Nc2cc(O)c(O)cc2/C1=N/Nc1cccc(Cl)c1`, the inhibition entry in series [2], in [4], in series [6], in [7], in [8] and in series [10] was “Active” in each case. In addition, the inhibition result in series [11], in [13] and in series [14] was “Active” in each case. Also, the inhibition entry in series [3] and in [9] was “inactive” throughout. Besides, in series [5], the solubility entry is “soluble”. For the same compound, the pIC50 in [12] is 5.96.
For `O=C1Nc2cc(O)c(O)cc2/C1=N/Nc1ccccc1Cl`, in series [12], the negative-log IC50 (pIC50) was 4.96.
For `O=C1Nc2ccc(O)cc2/C1=N/Nc1cccc(Cl)c1`, the pIC50 in series [12] was 4.74.
In series [12], `O=C1Nc2cc(O)ccc2/C1=N/Nc1ccccc1` gave a pIC50 of 4.66.
Same read-out and setting: for `O=C1Nc2ccccc2/C1=N/Nc1ccc(O)cc1` the value was 5.03.
`O=C1Nc2ccccc2/C1=N/Nc1cccc([N+](=O)[O-])c1`: the inhibition in [1] was 29%.
`O=C1Nc2ccc([N+](=O)[O-])cc2/C1=N/Nc1ccccc1`: the inhibition in series [1] was determined as 0%.
Regarding `COc1ccc2c(c1)/C(=N/Nc1ccc(C(C)(C)C)cc1)C(=O)N2`, the negative logarithm of the IC50 (pIC50) in [12] was 4.82.
On the same count and under the same terms, for `CC(C)c1ccc(N/N=C2\C(=O)Nc3ccc(O)cc32)cc1` the value was 4.68.
`COc1cc2c(cc1OC)/C(=N/Nc1ccccc1)C(=O)N2` registered an inhibition in series [1] of 68%.
As to `COc1ccc2c(c1)/C(=N/Nc1ccc(Cl)cc1)C(=O)N2`, the inhibition in series [1] is 43%.
Consider `COc1ccc2[nH]c(O)c(/N=N/c3ccccc3)c2c1`, for which the inhibition in [1] was found to be 52%.
Regarding `O=C1Nc2cc(O)c(O)cc2/C1=N/Nc1ccccc1`, the pIC50 in series [12] is 5.37.
The compound `CC(C)c1ccc(N/N=C2\C(=O)Nc3cc(O)ccc32)cc1` gave a pIC50 in series [12] of 5.22.
`COc1ccc2c(c1)/C(=N/Nc1ccc(C)cc1)C(=O)N2` returned an inhibition in series [1] of 29%.
`O=C1Nc2cc(O)c(O)cc2/C1=N/Nc1ccc(Cl)cc1` had a pIC50 in series [12] of 4.77.
Take `O=C1Nc2cc(Cl)c(F)cc2/C1=N/Nc1ccc(Cl)cc1`: the inhibition in series [1] stood at 28%.
`COc1ccc(N/N=C2\C(=O)Nc3ccccc32)cc1` showed a pIC50 in [12] of 4.89.
Compound `COc1ccc2c(c1)/C(=N/Nc1cccc(OCc3ccccc3)c1)C(=O)N2` registered an inhibition in series [1] of 44%.
Consider `COc1cc2c(cc1OC)/C(=N/Nc1ccc(Cl)cc1)C(=O)N2`, for which the inhibition in [1] is 71%.
As to `CC(C)c1ccc(N/N=C2\C(=O)Nc3ccccc32)cc1`, in series [1], the inhibition turned out to be 64%.
Turning to `CC(C)c1ccc(N/N=C2\C(=O)Nc3cc(O)c(O)cc32)cc1`, the pIC50 in series [12] is 5.80.
As to `O=C1Nc2ccccc2/C1=N/Nc1ccc(OC(F)(F)F)cc1`, the inhibition in series [1] worked out at 57%.
In series [1], `O=C1Nc2ccc([N+](=O)[O-])cc2/C1=N/Nc1ccc(Cl)cc1` came in with an inhibition of 12%.
Same read-out and setting: for `O=C1Nc2ccccc2/C1=N/Nc1cccc(F)c1` the value was 52%; for `COc1cc2c(cc1OC)/C(=N/Nc1ccccc1Cl)C(=O)N2`, 68%.
`COc1ccc2c(c1)NC(=O)/C2=N\Nc1ccc(C(C)C)cc1` gave a pIC50 in series [12] of 5.15.
Regarding `O=C1Nc2ccccc2/C1=N/Nc1ccc(Cl)cc1`, in [1], the inhibition was determined as 24%.
On to `COc1ccc(N/N=C2\C(=O)Nc3cc(OC)c(OC)cc32)cc1`, for which the negative logarithm of the IC50 (pIC50) in series [12] is 4.66.
As to `O=C1Nc2ccc(O)cc2/C1=N/Nc1ccccc1`, the inhibition in [1] amounted to 62%.
As for `O=C1Nc2ccc(Br)cc2/C1=N/Nc1ccc(Cl)cc1`, the inhibition in series [1] worked out at 63%.
`O=C1Nc2ccccc2/C1=N/Nc1cccc(Cl)c1`: in series [1], the inhibition was found to be 39%.
Regarding `COc1ccc(N/N=C2\C(=O)Nc3ccc(OC)cc32)cc1`, in series [12], the negative logarithm of the IC50 (pIC50) was 5.43.
`COc1cc2c(cc1OC)/C(=N/Nc1ccc(C(C)C)cc1)C(=O)N2` gave a pIC50 in series [12] of 5.36.
For the compound `O=C1Nc2ccccc2/C1=N/Nc1ccccc1Cl`, the inhibition in [1] stood at 44%.
With `COc1cc2c(cc1OC)/C(=N/Nc1cccc(Cl)c1)C(=O)N2`, in series [12], the pIC50 is 4.77.
The compound `COc1ccc2c(c1)/C(=N/Nc1cccc(C(C)(C)C)c1)C(=O)N2` displayed an inhibition in series [1] of 56%.
In series [1], `Oc1[nH]c2ccccc2c1/N=N/c1ccccc1` yielded an inhibition of 61%.
Regarding `COc1ccc2c(c1)/C(=N/Nc1ccc(C(C)C)cc1)C(=O)N2`, the pIC50 in [12] was 6.40.
The same measure, in the same setting: for `COc1ccc2c(c1)NC(=O)/C2=N\Nc1ccccc1` the value was 5.24.
`O=C1Nc2cc(O)c(O)cc2/C1=N/Nc1ccc(O)cc1` gave a pIC50 in series [12] of 4.62.
In the case of `COc1ccc2c(c1)/C(=N/Nc1cccc(Cl)c1)C(=O)N2`, the inhibition in [1] was 72%.
